Screening results as filed in PubChem BioAssay.
UHRF1 binding – blocks human UHRF1 binding to methylated DNA | inhibition, % at 4.4 µM | 370,000 compounds, 0.75% hits | UHRF1 binding to methylated oligo, TR-FRET | AID 687016 | Q96T88; in the data active = inhibition above about 21%;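 note: UHRF1 SRA domain binding a hemimethylated CpG hairpin DNA probe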
SUMO1 PPI mod – SUMO1-SIM interaction modulation; P63165; SUMO1 binding to a labelled peptide, TR-FRET, 1 h; inhibition, % at 20 µM; 360,000 compounds, 0.33% hits; AID 602429; in the data active = inhibition above about 37%
MBD2 DNA inh – blocks human MBD2 binding to methylated DNA; TR-FRET, MBD2 binding to methylated oligonucleotide; inhibition, % at 4.4 µM; 370,000 compounds, 0.31% hits; AID 686964; in the data active = inhibition above about 13%
DSG3 Ab inh – human desmoglein-3 autoantibody binding inhibition | binding (percent of control), % at 10 µM | DSG3-coupled beads, scFv-anti-DSG3-GFP binding, flow cytometry; hits give low values | AID 588358 | 310,000 compounds, 0.48% hits | P32926;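 active = binding more than 3 SD below its plate's average and above zero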;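 note: hits lower antibody fragment binding to DSG3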
HCV NS3 hel inh – inhibitors of Hepatitis C virus NS3 helicase; NS3 helicase DNA unwinding, Cy5 molecular beacon fluorescence; AID 1800; inhibition, % at 10.9 µM; 290,000 compounds, 0.56% hits;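 active = inhibition above the mean of all tested compounds plus 3 SD, set per campaign, cut at about 35% in these data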
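Assay system: hepatitis C virus NS3 helicase domain fragment enzyme. Also added: annealed dual-labelled DNA beacon duplex, ATP-started. Timing: 1 h reaction at 25 °C, ATP-initiated. Technique: Cy5 fluorescence at 0 and 60 min, beacon hairpin quenching. Evaluation: % inhibition of unwinding. Replication: one well per compound.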
DNMT1 inh – blocks human DNA methyltransferase DNMT1; P26358; DNMT1 molecular beacon, Hinp1I cleavage, fluorescence; inhibition (reported as % activation of signal), % at 10 µM; 360,000 compounds, 0.83% hits; AID 588458; in the data active = inhibition above about 50%
Target sequence (P26358 504-1616 limits assumed): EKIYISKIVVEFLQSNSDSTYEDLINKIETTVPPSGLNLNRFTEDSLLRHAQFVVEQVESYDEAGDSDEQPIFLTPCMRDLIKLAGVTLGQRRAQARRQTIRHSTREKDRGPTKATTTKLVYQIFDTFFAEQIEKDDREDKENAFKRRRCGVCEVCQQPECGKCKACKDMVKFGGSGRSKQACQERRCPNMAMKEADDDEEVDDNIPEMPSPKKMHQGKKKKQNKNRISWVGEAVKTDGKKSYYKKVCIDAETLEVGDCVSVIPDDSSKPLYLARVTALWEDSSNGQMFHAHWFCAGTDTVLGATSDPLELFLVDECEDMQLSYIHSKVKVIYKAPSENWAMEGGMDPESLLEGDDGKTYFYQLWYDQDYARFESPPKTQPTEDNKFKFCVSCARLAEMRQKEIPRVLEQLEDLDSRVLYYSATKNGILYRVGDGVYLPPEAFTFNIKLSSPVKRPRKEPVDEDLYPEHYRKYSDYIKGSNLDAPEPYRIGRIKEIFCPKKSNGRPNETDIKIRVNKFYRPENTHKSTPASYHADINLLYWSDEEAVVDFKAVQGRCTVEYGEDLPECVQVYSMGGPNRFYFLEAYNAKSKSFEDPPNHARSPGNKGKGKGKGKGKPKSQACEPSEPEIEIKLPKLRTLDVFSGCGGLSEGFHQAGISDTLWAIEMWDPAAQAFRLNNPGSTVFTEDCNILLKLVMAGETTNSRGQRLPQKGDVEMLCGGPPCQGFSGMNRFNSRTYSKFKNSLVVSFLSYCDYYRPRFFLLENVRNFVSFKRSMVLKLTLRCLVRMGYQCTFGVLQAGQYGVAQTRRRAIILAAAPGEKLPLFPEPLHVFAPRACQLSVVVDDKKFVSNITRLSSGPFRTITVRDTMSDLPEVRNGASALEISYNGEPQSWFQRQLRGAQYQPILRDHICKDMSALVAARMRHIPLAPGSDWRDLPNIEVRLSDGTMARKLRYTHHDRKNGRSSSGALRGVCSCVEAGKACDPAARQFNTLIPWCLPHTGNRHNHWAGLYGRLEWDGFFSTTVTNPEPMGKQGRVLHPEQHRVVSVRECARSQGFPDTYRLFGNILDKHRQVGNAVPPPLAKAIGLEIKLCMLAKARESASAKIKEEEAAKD
A number is an active result; – = inactive; · = no result shown. Sampled rows, rich in hits. Any-hit rate of the full collection: about 2.5%.

SMILES	UHRF1 binding	SUMO1 PPI mod	MBD2 DNA inh	DSG3 Ab inh	HCV NS3 hel inh	DNMT1 inh
CC(C)C[C@@H](CNCC(=O)[C@H](C)NC(=O)c1[nH]cnc1C(=O)N[C@@H](C)CN)NC(=O)c1nc[nH]c1C(=O)N[C@@H](C)C(=O)O	21.6	–	–	–	·	–
CCOC(=O)c1sc(=S)n(-c2ccc(OC)cc2)c1C	–	–	–	–	–	–
O=C(CNc1ccc2ccccc2c1)N/N=C/c1ccc(C(=O)O)cc1	–	–	–	–	–	–
Cc1c(N=C2NN=C(c3c[nH]c4ccccc34)CS2)c(=O)n(-c2ccccc2)n1C	–	–	–	85	–	–
CCn1c(NN)nc2sc3c(c2c1=O)CCC3	–	–	–	–	–	–
CCOC(=O)c1c(-c2cccc(C)c2)csc1NC(=O)C1CC=CCC1C(=O)O (stereo not given)	–	–	–	–	–	–
CCCCCCOc1ccc(N2C(=O)CC(N3CCC(C(=O)OCC)CC3)C2=O)cc1 (stereo not given)	43	–	–	–	–	–
Cc1ccc(NC(=O)c2csc(-c3ccccc3)c2C)cc1	–	–	–	-24	–	–
Nc1nc2c(c(=O)[nH]1)C(c1cccc3ccccc13)C1=C(N2)c2ccccc2C1=O (stereo not given)	–	–	–	41.0	–	–
COc1ccccc1CNc1ccc([N+](=O)[O-])cc1C	48	–	–	–	–	–
COc1ccc(-c2c3c(=O)n(C)c(=O)n(C)c3cn2Cc2cccnc2)cc1	–	–	–	–	–	–
O=C1CCCC(O)=C1N=Nc1ccc2c(c1)OCO2	–	–	–	–	–	–
O=C(OCC(=O)N1CCCC1)c1cccc(Br)c1	–	67	–	–	–	–
O=C(CNC(=O)c1ccc(Br)cc1)N=Nc1c(O)[nH]c2ccc([N+](=O)[O-])cc12	–	–	–	35	–	–
Cc1cc(C)n(Cc2ccc(C(=O)N/N=C/c3ccc(-c4ccc([N+](=O)[O-])cc4)o3)o2)n1	–	104	–	·	–	98
CCOC(=O)Cc1csc(NC(=O)CSc2nnc(-c3ccc(C)cc3)o2)n1	–	–	–	–	–	–
Cc1ccccc1-n1nc2c(c1NC(=O)c1ccc(Br)o1)CSC2	·	–	·	87	–	–
C=CCn1c(SCC#N)nc2sc(CC)cc2c1=O	27.6	–	–	–	–	–
COc1ccc(CCNC(=O)c2cccnc2SC)cc1	–	–	–	·	–	–
CC1Cc2ccccc2N1C(=O)CSc1nnc(Cn2nnc3ccccc32)n1C (stereo not given)	–	–	–	–	–	–
CN(C)CCNC(=O)/C(=N\O)c1ccccn1	26.8	–	–	–	–	–
Cc1cc(N=NC(=O)c2ccccc2)ccc1O	–	–	–	–	–	58.3
CCn1c(=O)n(CC)c2cc(S(N)(=O)=O)ccc21	–	–	–	–	–	–
Cc1cc(Br)ccc1NC(=O)C1CSC2(C)CCC(=O)N12 (stereo not given)	35	–	–	–	·	–
CCOC(=O)n1c(=O)n(Cc2ccc(Cl)c(Cl)c2)c2ccccc21	–	–	–	–	–	–
SMILES	UHRF1 binding	SUMO1 PPI mod	MBD2 DNA inh	DSG3 Ab inh	HCV NS3 hel inh	DNMT1 inh
Cc1cc(C)cc(NC(=S)N2C3CCCC2CC(NC(=O)C2CC2)C3)c1 (stereo not given)	–	–	–	–	–	–
CCOc1cccc(-c2nn(-c3ccccc3)cc2/C=C(/C#N)C(=O)NCCCn2ccnc2)c1	–	–	–	97	–	–
Cc1ccccc1C(c1ccccc1Cl)N(C)C (stereo not given)	–	–	–	–	·	–
O=C(C1=C(O)C(=O)N(CCCN2CCOCC2)C1c1ccc(Cl)cc1)c1cc2ccccc2o1 (stereo not given)	–	·	–	·	–	·
Cc1ccc(NC(=O)COC(=O)CCNS(=O)(=O)c2ccc(C)c(C)c2)cc1	–	–	–	–	–	–
O=C(O)c1cc(O)c2c(c1)[C@@H]([C@H]1c3cc(C(=O)O)cc(O)c3C(=O)c3c(O[C@@H]4O[C@H](CO)[C@@H](O)[C@H](O)[C@H]4O)cccc31)c1cccc(OC3O[C@H](CO)[C@@H](O)[C@H](O)[C@H]3O)c1C2=O (stereo not given in full)	79.8	119.3	38.1	-1.1	·	97.8
CCCn1c(CNS(=O)(=O)c2ccc(C)cc2)nc2ccccc21	–	–	–	66.3	–	–
Cc1ccc(S(=O)(=O)N(Cc2cc3cc4c(cc3[nH]c2=O)OCCO4)CC2CCCO2)cc1 (stereo not given)	–	–	–	82.5	–	–
CSc1ncccc1C(=O)OCc1ccccc1Cl	–	–	–	–	–	–
Cc1ccc(C2=NN(CCC(=O)NC3CCCC3)C(=O)CC2)cc1	22.8	–	–	–	–	–
COCc1ccc(CN2CCCC(CCC(=O)NCc3cccc(OC)c3)C2)o1 (stereo not given)	–	–	–	–	–	–
C=C(C)COc1ccc2c(C)c(C)c(=O)oc2c1OCC(=C)C	–	–	–	–	–	–
O=C1NC2(CCCCC2)Cc2ccccc21	–	–	–	–	–	–
COc1ccc(S(=O)(=O)NCCCN2CCOCC2)c2ccccc12	–	–	–	–	–	–
O=C(Nc1ccc(-c2nc3ccc(NC(=O)c4cccs4)cc3[nH]2)cc1)c1cccs1	–	82	–	–	–	–
Cc1ccccc1CC(=O)NCC1CCCCC1	39.9	–	–	–	–	–
CN(C)C(=O)N1CCC(C(=O)NCc2ccc(F)cc2Cl)CC1	–	–	–	–	–	–
Cc1ccc(-c2cnc(N)n2C)cc1C	–	–	–	–	–	–
Cc1[nH]c2ccccc2c1CN1CCc2ccccc2C1	21.1	–	13.6	–	–	–
O=C(NC1CCCCCC1)C1Cc2ccccc2CN1C(=O)c1ccco1 (stereo not given)	–	–	–	–	–	–
CCN(CC(=O)Nc1ccc(Br)cc1)CC(=O)Nc1cc(C)on1	–	–	–	66	·	–
COc1ccc2[nH]c(C)c(CCNC(=S)Nc3cc(C)ccc3C)c2c1	–	–	–	-16	–	–
CCOc1ccccc1NC(=O)C1C2CCC3C(CCC21)C3(Cl)Cl (stereo not given)	26	–	–	–	–	–
CC(C)N(Cc1ccccc1)C(=O)/C=C/c1ccccc1[N+](=O)[O-]	28.2	–	–	–	–	–
CCOc1ccc(OCCCN(C)C)cc1	–	–	–	–	–	–
COc1ccc(/C=N\NC(=O)c2ccc([N+](=O)[O-])c(C)c2)cc1COc1ccccc1C(N)=O	–	54.3	–	–	–	–
